Here are results for 5 compounds from ChEMBL document CHEMBL3856278, “Antitumor Activity of Lankacidin Group Antibiotics Is Due to Microtubule Stabilization via a Paclitaxel-like Mechanism” (J Med Chem, 2016).

For test [1], the species on record is Sus scrofa. The test can be described thus: Induction of porcine tubulin polymerization assessed as bypass of nucleation phase at 10 uM measured every 94 secs. Put shortly: (§1)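 Plate prewarmed to 37 °C; OD340 read at 37 °C every 94 s for 61 cycles with orbital shaking. Runs in triplicate, duplicate for mebendazole; the averaged curve gave phase lengths, Vmax and final polymer mass.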

For test [2], the species on record is Sus scrofa. The test is described as follows: Induction of porcine tubulin polymerization assessed as increase in final polymer mass at 10 uM measured every 94 secs. Put shortly:
(§2)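 Assembly followed at 37 °C by OD340 every 94 s for 61 cycles. Averaged curves from three runs were analysed for nucleation, Vmax and final polymer mass.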

In test [3] the test system is T47D. The test is described as follows: Stabilization of microtubule network in human T47D cells at 100 nM after 2 hrs by DAPI staining-based immunofluorescence assay. The class given is cell-based. Put shortly: (§3)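 T47D cells in RPMI1640 with 2 mM L-glutamine, 10% FBS, 0.01 mg/mL insulin and 1 mM pyruvate were seeded on coverslips, synchronized, then given drug 2 h (1% DMSO solvent control). Anti-tubulin antibody with Alexa Fluor 488 secondary and 0.1 μg/mL DAPI for DNA; epifluorescence at 63×, interphase networks and mitotic spindles scored.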

Test [4] is filed under the species Sus scrofa. The test can be described thus: Stabilization of rhodamine labeled porcine microtubule assessed as appearance of long strands microtubules at 10 uM after 5 mins by upright fluorescence microscopic analysis. Put shortly:
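Rhodamine-labeled tubulin mixed 1:4 with unlabeled tubulin to 5 mg/mL in G-PEM (12% glycerol, pH 7.0). Polymerized 20 min at 37 °C, then drug added to 10 μM and incubated 5 min more at 37 °C. Diluted to 1.3 mg/mL and imaged immediately by fluorescence microscopy with a 40× oil objective.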

For test [5], the system named is T47D. The test can be described thus: Stabilization of interphase microtubule network in human T47D cells assessed as disruption of mitotic spindles at 100 nM after 2 hrs by DAPI staining-based immunofluorescence assay. The class given is cell-based. Put shortly:
as §3

The species named for test [6] is Sus scrofa. The test is described as follows: Induction of porcine tubulin polymerization assessed as maximum growth rate at 10 uM measured every 94 secs (reference value: 13 milliOD/min). Put shortly:
as §2

For test [7], the species on record is Sus scrofa. The test can be described thus: Destabilization of rhodamine labeled porcine microtubule assessed as appearance of short strands microtubules at 10 uM after 5 mins by upright fluorescence microscopic analysis.
Test [8] relates to T47D. The test can be described thus: Destabilization of microtubule network in human T47D cells at 0.5 uM after 2 hrs by DAPI staining-based immunofluorescence assay. The class given is cell-based. Put shortly: (§4)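 T47D cells seeded on coverslips and synchronized. Treated 2 h with drug (colchicine 0.5 μM, paclitaxel 100 nM, lankacidin C 1 mM) against a 1% DMSO control. Stained with anti-tubulin antibody and Alexa Fluor 488 secondary, DNA counterstained with DAPI. Imaged by epifluorescence microscopy with a 63× objective.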

Test [9] deals with Tubulin alpha-1A /beta chains (Homo sapiens, UniProt P07437+Q71U36). The test can be described thus: (§5) Binding affinity to human recombinant tubulin alpha 1A/tubulin beta chain after 30 mins by fluorescence quenching assay. Type of test: protein-complex assay. Put shortly:
(§6)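 Free tubulin dimers (porcine brain tubulin, or recombinant human αI-βI) at 2 μM final in 10 mM sodium phosphate, 10 mM MgCl2, 1 mM GTP, 0.5% DMSO, 250 mM sucrose, pH 7.0. Held on ice 10 min, then ligand added at 5–100 μM final. Incubated 30 min at 25 °C, then rotated 1 h at room temperature. Tryptophan emission read at 310–400 nm with 295 nm excitation. Kd derived by Stern–Volmer fit.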

For test [10], the target named is Tubulin alpha-1A /beta chains (Homo sapiens) (UniProt Q71U36+P07437). The description is as §5. Type of test: protein-complex assay. Put shortly: as §6
Chain of Tubulin alpha-1A /beta chains (Homo sapiens) (P07437 whole entry, looked up): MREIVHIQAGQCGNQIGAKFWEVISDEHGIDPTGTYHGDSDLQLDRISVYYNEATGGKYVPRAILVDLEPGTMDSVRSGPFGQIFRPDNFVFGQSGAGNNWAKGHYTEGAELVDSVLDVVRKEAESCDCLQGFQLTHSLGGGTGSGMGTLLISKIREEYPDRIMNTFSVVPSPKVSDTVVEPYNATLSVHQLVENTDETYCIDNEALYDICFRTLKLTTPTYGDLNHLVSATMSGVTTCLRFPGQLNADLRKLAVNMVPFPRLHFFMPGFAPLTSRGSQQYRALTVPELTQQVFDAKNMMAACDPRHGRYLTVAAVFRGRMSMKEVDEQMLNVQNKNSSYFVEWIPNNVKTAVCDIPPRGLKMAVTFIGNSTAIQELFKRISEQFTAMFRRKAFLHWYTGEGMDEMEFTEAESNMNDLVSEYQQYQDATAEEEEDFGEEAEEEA
Chain of Tubulin alpha-1A /beta chains (Homo sapiens) (Q71U36 whole entry, looked up): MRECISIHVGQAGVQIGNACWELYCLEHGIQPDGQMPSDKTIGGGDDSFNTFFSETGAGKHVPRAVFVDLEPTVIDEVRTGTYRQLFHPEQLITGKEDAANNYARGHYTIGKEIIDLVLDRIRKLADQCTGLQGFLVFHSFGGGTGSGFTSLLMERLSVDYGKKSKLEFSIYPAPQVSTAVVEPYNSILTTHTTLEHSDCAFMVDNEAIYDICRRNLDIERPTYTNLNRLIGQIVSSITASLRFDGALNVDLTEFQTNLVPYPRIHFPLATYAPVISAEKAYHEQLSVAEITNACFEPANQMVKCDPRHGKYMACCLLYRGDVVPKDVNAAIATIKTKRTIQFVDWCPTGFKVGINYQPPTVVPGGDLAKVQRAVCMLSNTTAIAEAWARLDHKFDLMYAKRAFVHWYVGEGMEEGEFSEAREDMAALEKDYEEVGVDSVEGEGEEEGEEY
Test [11] is filed under the species Sus scrofa. The test can be described thus: (§7) Binding affinity to free porcine brain tubulin dimers after 30 mins by fluorescence quenching assay. Put shortly:
as §6

Test [12] is described as follows: as §7. Set-up: species or system Sus scrofa. Put shortly: as §6
The species entered for test [13] is Sus scrofa. The test can be described thus: Inhibition of porcine tubulin polymerization assessed as maximum growth rate at 10 uM measured every 94 secs (reference value: 13 milliOD/min). Put shortly: as §1
Test [14] is filed under the species Sus scrofa. The test can be described thus: Inhibition of porcine tubulin polymerization assessed as decrease in final polymer mass at 10 uM measured every 94 secs. Put shortly:
as §1

Test [15] is filed under the species Sus scrofa. The test is described as follows: Inhibition of porcine tubulin polymerization assessed as increase in duration of nucleation phase at 10 uM measured every 94 secs. Put shortly:
as §1

A short description of test [16]: Cytotoxicity against human HeLa cells assessed as decrease in cell viability after 96 hrs by CellTiter-Blue assay. The class given is functional, cell-based. Put shortly:
(§8)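 HeLa cells in DMEM with 10% FBS; T47D cells in RPMI1640 with 10% FBS, insulin and pyruvate. Cells seeded at 2000 per well 24 h before treatment. Triplicate wells given increasing drug concentrations in DMSO for 48, 72 or 96 h. Viability read by CellTiter-Blue fluorescence (560ex/590em) after 2–4 h with reagent. Run twice; mean and SEM reported.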

For test [17], the species on record is Sus scrofa. The test can be described thus: Induction of porcine tubulin polymerization assessed as maximum growth rate at 100 uM measured every 94 secs (reference value: 13 milliOD/min). Put shortly:
as §2

Test [18] can be described thus: Cytotoxicity against human HeLa cells assessed as decrease in cell viability after 72 hrs by CellTiter-Blue assay. Type of test: functional, cell-based. Put shortly:
as §8

Test [19] in a line: Cytotoxicity against human HeLa cells assessed as decrease in cell viability after 48 hrs by CellTiter-Blue assay. The class given is functional, cell-based. Put shortly:
as §8
On the technique in general: Resazurin is reduced to fluorescent resorufin, in cell work by metabolically active cells.

The nature of test [20]: Cytotoxicity against human T47D cells assessed as decrease in cell viability after 48 hrs by CellTiter-Blue assay. The class given is functional, cell-based. Put shortly:
as §8

Test [21] can be described thus: Cytotoxicity against human T47D cells assessed as decrease in cell viability after 96 hrs by CellTiter-Blue assay. The class given is functional, cell-based. Put shortly: as §8
The species named for test [22] is Sus scrofa. The test is described as follows: Induction of porcine tubulin polymerization assessed as bypass of nucleation phase at 100 uM measured every 94 secs. Put shortly: as §2
The nature of test [23]: Inhibition of flutax-2 binding to porcine microtubule assessed as flutax-2 EC50 at 128 uM after 1 hr by fluorescence assay (reference value: 248 +/- 50 nM). On the set-up: species or system Sus scrofa.
The test system of test [24] is T47D. The test can be described thus: Stabilization of interphase microtubule network in human T47D cells assessed as disruption of mitotic spindles at 1 mM after 2 hrs by DAPI staining-based immunofluorescence assay. The class given is cell-based. Put shortly: as §4
Test [25] is described as follows: Binding affinity to paclitaxel binding site of porcine microtubule after 1 hr by Michaelis-Menten plot analysis. On the set-up: species or system Sus scrofa. The settings on record: read-out: Kd(app).
Test [26] is filed under the species Sus scrofa. The test is described as follows: Induction of porcine tubulin polymerization assessed as decrease in duration of nucleation phase at 10 uM measured every 94 secs. Put shortly: as §2
For test [27], the species on record is Sus scrofa. The test is described as follows: Induction of porcine tubulin polymerization assessed as doubling of final polymer mass at 100 uM measured every 94 secs. Put shortly: as §2
The subject of test [28] is T47D. The test is described as follows: Stabilization of interphase microtubule network in human T47D cells at 1 mM after 2 hrs by DAPI staining-based immunofluorescence assay. The class given is cell-based. Put shortly:
as §4

Calls of active or inactive are those of the source. No cut-off for these calls is given here.

Chain of Tubulin alpha-1A /beta chains (P07437 whole entry, looked up): as the sequence (P07437 whole entry, looked up) above
Chain of Tubulin alpha-1A /beta chains (Q71U36 whole entry, looked up): as the sequence (Q71U36 whole entry, looked up) above

As to `CC(=O)O[C@H]1C(=O)[C@@]2(C)[C@H]([C@H](OC(=O)c3ccccc3)[C@]3(O)C[C@H](OC(=O)[C@H](O)[C@@H](NC(=O)c4ccccc4)c4ccccc4)C(C)=C1C3(C)C)[C@]1(OC(C)=O)CO[C@@H]1C[C@@H]2O`, the result in test [1], in test [2], in [3], in test [4] and in test [5] was Active. In addition, the Vmax (milli optical density/minute) in test [6] turned out to be 21.

On to `COc1cc2c(c(OC)c1OC)-c1ccc(OC)c(=O)cc1[C@@H](NC(C)=O)CC2`, for which the outcome in test [7] and in [8] was Active.

As for `CC(=O)O[C@@H]1/C=C/C(C)=C/C[C@H](O)/C=C/C(C)=C/[C@@H](NC(=O)C(C)O)[C@]2(C)C(=O)O[C@H](C1)[C@@H](C)C2=O` (stereo not given in full), the Kd was found to be 654 µM in test [9] and 1100 µM in test [12]. Also, the Activity entry in test [10] and in test [11] was “Dose-dependent effect” each time.

As for `COC(=O)Nc1nc2cc(C(=O)c3ccccc3)ccc2[nH]1`, the Vmax (milli optical density/minute) in test [13] amounted to 4. Further, the inhibition result in test [14] and in test [15] was “Active” each time.

In general, IC50 refers to the concentration needed to halve the response being measured. By EC50 is commonly meant the concentration needed to bring the measured effect to its halfway point. As for `CC(=O)C(=O)N[C@@H]1/C=C(\C)C=C[C@@H](O)C/C=C(C)/C=C/[C@@H](O)C[C@H]2OC(=O)[C@]1(C)C(=O)[C@@H]2C`, the IC50 amounted to 224 µM in [16]; 324 µM in test [18]; 1080 µM in test [19]; 202 µM in [20]; 11.1 µM in [21]. For the same compound, the Vmax (milli optical density/minute) in test [17] is 35; in test [6], 18. Further, the figures for the Kd in [9], in test [12] and in [25] were 1060 µM, 546 µM and 50 µM, respectively. The Activity entry in test [10] and in test [11] was “Dose-dependent effect” throughout. For the same compound, the result in test [22], in test [2], in test [4], in test [24], in [26] and in test [27] was Active. Besides, in test [28], the result was Active. Also, the concentration giving a half-maximal response (EC50) in test [23] amounted to 0.921 µM.
